In ChEMBL document CHEMBL4138111, “Nanomolar anti-sickling compounds identified by ligand-based pharmacophore approach” (Eur J Med Chem, 2017):

Assays:
[1] = biological target: T1, Adenosine receptor A2b (Homo sapiens) (UniProt P29275); test: Antagonist activity at Adenosine receptor subtype 2B in human RBC assessed as change in erythrocyte morphology at 10 uM incubated for 3 hrs with occasional gentle stirring for every 30 min measured for every 12 hrs by microscopic analysis relative to control; format: functional, cell-based; set-up: scale not given: the % may be the effect or the level left
T1 sequence (whole entry): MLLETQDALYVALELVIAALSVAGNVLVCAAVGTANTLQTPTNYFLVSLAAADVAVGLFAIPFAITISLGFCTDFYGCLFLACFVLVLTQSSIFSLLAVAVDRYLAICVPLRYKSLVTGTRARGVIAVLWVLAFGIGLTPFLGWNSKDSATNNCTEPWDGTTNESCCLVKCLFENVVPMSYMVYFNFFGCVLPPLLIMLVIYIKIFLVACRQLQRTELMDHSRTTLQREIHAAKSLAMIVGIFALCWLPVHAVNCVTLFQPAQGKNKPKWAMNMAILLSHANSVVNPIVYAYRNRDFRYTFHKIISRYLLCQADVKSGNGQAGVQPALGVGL
How it was run: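 RBCs come from sickle cell anemia patients, washed in 0.9% saline and diluted 1:10. Cells are exposed to compound at a single 10 µM final concentration for 3 h at 37 °C, stirred gently every 30 min, then given 2% sodium metabisulfite. Morphology is read by microscopy (40X) every 12 h, counting >500 erythrocytes from five random fields. Triplicate assays; MRS1754 (10 µM) is the reference antagonist.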

[2] = biological target: T1, Adenosine receptor A2b (Homo sapiens); test: Antagonist activity at Adenosine receptor subtype 2B in human RBC assessed as inhibition of NECA-induced-sickling effect by measuring change in erythrocyte morphology preincubated for 3 hrs with occasional gentle stirring for every 30 min followed by incubated for 2 to 12 hrs under normoxic/hypoxic condition measured for every 12 hrs by microscopic analysis; format: functional, cell-based
How it was run: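 Patient SCA erythrocytes are treated as in the EC50 sickling assay. Compounds are tested at three concentrations (0.03-1) against six NECA concentrations (0.001-1000). Sickling is scored by microscopy. NECA EC50 is determined with and without compound, and the dose ratio is derived from these. pKb is obtained by Schild analysis as log[DR−1] − log[B]. Mean ± SD of five experiments.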

[3] = test system: J774; test: Cytotoxicity against mouse J774 cells assessed as cell viability up to 100 uM after 72 hrs by AlamarBlue assay; format: cell-based; conditions: j774, 72 h
How it was run: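 J774 murine macrophage-like cells are seeded at 2 × 10^5 cells/well in DMEM with 10% FBS and gentamycin and incubated 2 h at 37 °C, 5% CO2. Compounds are added at five concentrations (6.25-100) for 72 h, in 5% DMSO/saline vehicle. Alamar Blue is then added for 12 h more, with absorbance read at 570 and 600 nm. Gentian violet serves as positive control. Triplicates, three experiments.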

[4] = biological target: Adenosine receptor (Homo sapiens, UniProt P30542+P29275+P0DMS8+P29274); test: Antagonist activity at Adenosine receptor in human RBC assessed as change in erythrocyte morphology incubated for 3 hrs with occasional gentle stirring for every 30 min measured for every 12 hrs by microscopic analysis; format: cell-based
How it was run: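 Erythrocytes from sickle cell anemia patients are separated by centrifugation (5 min, 16,000 g, 4 °C), washed three times in 0.9% saline and diluted 1:10 in saline. Cells are held with compound at 37 °C for 3 h, then challenged with 2% sodium metabisulfite. Sickled cells (>500 cells, five fields, 40X) are counted. Seven concentrations (0.001-100) are tested. EC50 comes from biphasic nonlinear regression with Hill slopes fixed at 1.0. Mean ± SD of five experiments, each in triplicate.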

Structure (SMILES)	Activity [1] [%]	inhibition [2]	pKb [2]	Activity [3]	pEC50 [4]
O=C(CN1CCOC(Cn2cncn2)C1)Nc1cccnc1 (stereo not drawn)	> 70	Dose-dependent effect	8.31	Non-Toxic	5.29
CC(C)c1noc(OCC(=O)NCc2ccc3c(c2)OCO3)n1	> 70	Dose-dependent effect	7.99		4.21
CCCc1cc(O)nc(SC(C)C(=O)Nc2cc(C)no2)n1 (stereo not drawn)	> 70	Dose-dependent effect	9.45	Non-Toxic	
CCCn1c(=O)c2[nH]c(-c3ccc(OCC(=O)Nc4ccc(C#N)cc4)cc3)nc2n(CCC)c1=O	54	Dose-dependent effect	8.68		
CC(OC(=O)c1nccnc1N)C(=O)NCc1ccc2c(c1)OCO2 (stereo not drawn)	> 70	Dose-dependent effect	9.54		
Cc1cc(NC(=O)CNc2ccc3c(c2)OC(F)(F)O3)on1	> 70	Dose-dependent effect	7.38		5.06
